Assays:
[1] = test system: patients with advanced solid tumors; assay: Phase I dose-escalation safety: adverse events; type: in vivo, human
[2] = biological target: CDK7 (Homo sapiens, UniProt P50613); assay: CDK7-target occupancy assay; type: in vivo
How it was run: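 Skin biopsies were taken at baseline (≤14 days pre-dose) and 6–8 h postdose on days 1 and 15; PBMCs predose day 1 and 8 h postdose days 1 and 15. Lysates were labelled with a biotinylated probe. Anti-cyclin H captured CDK7/cyclin H on MSD plates. Unbound CDK7 was read with SULFO-TAG streptavidin, total with anti-CDK7 mAb. Skin occupancy was baseline-normalised unbound/total; PBMC occupancy was unbound versus day-1 predose.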

[3] = Plasma pharmacokinetics, noncompartmental analysis; type: in vivo, human
How it was run: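 Oral dosing QD (part A1) or TIW (part A2). Intensive plasma samples were taken after the dose on cycle 1 days 1 and 15, for up to 24 h (A1) or 48 h (A2). Cmax, Tmax, AUC(0-Inf) and terminal half-life came from plasma concentrations by standard noncompartmental analysis, with descriptive statistics.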

Sequence of CDK7 (P50613 2-346 limits assumed): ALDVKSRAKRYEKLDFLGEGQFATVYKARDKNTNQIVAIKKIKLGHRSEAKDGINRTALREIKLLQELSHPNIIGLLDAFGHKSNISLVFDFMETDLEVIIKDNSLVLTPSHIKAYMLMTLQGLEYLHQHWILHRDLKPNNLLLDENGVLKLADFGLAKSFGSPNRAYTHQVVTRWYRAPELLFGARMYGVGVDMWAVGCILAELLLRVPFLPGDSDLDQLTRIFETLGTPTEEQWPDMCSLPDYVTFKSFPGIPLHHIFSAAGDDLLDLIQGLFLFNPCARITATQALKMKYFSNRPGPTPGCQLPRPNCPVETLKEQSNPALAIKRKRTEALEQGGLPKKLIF
Sequence of CDK7 (P51946 whole entry partner): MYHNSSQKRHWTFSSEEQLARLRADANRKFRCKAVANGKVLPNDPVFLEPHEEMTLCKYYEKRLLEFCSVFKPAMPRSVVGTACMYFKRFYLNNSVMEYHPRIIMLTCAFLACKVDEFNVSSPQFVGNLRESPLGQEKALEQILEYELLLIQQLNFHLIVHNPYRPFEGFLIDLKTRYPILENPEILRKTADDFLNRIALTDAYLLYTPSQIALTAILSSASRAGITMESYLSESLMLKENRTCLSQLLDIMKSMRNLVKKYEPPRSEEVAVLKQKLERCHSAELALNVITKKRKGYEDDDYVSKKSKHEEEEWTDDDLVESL
Sequence of CDK7 (P51948 whole entry partner): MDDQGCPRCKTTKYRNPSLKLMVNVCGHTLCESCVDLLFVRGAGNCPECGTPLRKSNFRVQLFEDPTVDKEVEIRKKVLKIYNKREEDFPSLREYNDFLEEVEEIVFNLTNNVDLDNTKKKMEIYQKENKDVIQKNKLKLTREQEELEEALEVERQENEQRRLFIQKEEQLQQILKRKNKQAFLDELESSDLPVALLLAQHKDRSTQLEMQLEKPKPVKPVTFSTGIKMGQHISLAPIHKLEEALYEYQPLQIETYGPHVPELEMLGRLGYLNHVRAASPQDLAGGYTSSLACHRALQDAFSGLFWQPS

Cc1cc(NC2CCN(C(=O)OC3CCN(C(=O)/C=C/CN(C)C)C3)CC2)n2ncc(C(C)C)c2n1 (centres unmarked) [LY3405105]
exposures increased with dose: Dose dependence of plasma exposure ([3]; 1 to 45 mg QD day 1, 1 to 35 mg QD day 15, 2 to 8 mg TIW day 1 and day 15)
2 (4) n (%): SAE related to study treatment: Diarrhea ([1]; Total (N = 54), Any grade) | SAE related to study treatment: Diarrhea ([1]; Total (N = 54), ≥Grade 3) | TRAE: Anemia ([1]; Total (N = 54), ≥Grade 3) | TRAE: Diarrhea ([1]; Total (N = 54), ≥Grade 3)
8 (15) n (%): TRAE: Fatigue ([1]; Total (N = 54), Any grade) | TRAE: Vomiting ([1]; Total (N = 54), Any grade)
6 (11) n (%): TRAE: Abdominal pain ([1]; Total (N = 54), Any grade) | TRAE: Anemia ([1]; Total (N = 54), Any grade) | TRAE: Asthenia ([1]; Total (N = 54), Any grade) | TRAE: Platelet count decrease ([1]; Total (N = 54), Any grade) | Patients with ≥1 SAE related to study treatment ([1]; Total (N = 54), ≥Grade 3)
1 (2) n (%): SAE related to study treatment: Abdominal pain ([1]; Total (N = 54), Any grade) | SAE related to study treatment: Acute kidney injury ([1]; Total (N = 54), Any grade) | SAE related to study treatment: Alanine aminotransferase increase ([1]; Total (N = 54), Any grade) | SAE related to study treatment: Dyspnea ([1]; Total (N = 54), Any grade) | SAE related to study treatment: Hypotension ([1]; Total (N = 54), Any grade) | SAE related to study treatment: Mucosal inflammation ([1]; Total (N = 54), Any grade) | SAE related to study treatment: Nausea ([1]; Total (N = 54), Any grade) | SAE related to study treatment: Ophthalmic herpes zoster ([1]; Total (N = 54), Any grade) | SAE related to study treatment: Platelet count decrease ([1]; Total (N = 54), Any grade) | SAE related to study treatment: Acute kidney injury ([1]; Total (N = 54), ≥Grade 3) | SAE related to study treatment: Alanine aminotransferase increase ([1]; Total (N = 54), ≥Grade 3) | SAE related to study treatment: Dyspnea ([1]; Total (N = 54), ≥Grade 3) | SAE related to study treatment: Mucosal inflammation ([1]; Total (N = 54), ≥Grade 3) | SAE related to study treatment: Nausea ([1]; Total (N = 54), ≥Grade 3) | SAE related to study treatment: Ophthalmic herpes zoster ([1]; Total (N = 54), ≥Grade 3) | SAE related to study treatment: Platelet count decrease ([1]; Total (N = 54), ≥Grade 3) | TRAE: Fatigue ([1]; Total (N = 54), ≥Grade 3) | TRAE: Nausea ([1]; Total (N = 54), ≥Grade 3)
64.8%: Patients reporting at least one treatment-related adverse event (TRAE) ([1]; all patients (N = 54))
up to 90%: CDK7-target occupancy observed ([2]; highest observed in the trial)
75%: CDK7-target occupancy (near maximal) ([2]; skin and peripheral blood, day 15, ≥15 mg QD)
> 75%: CDK7 target occupancy ([2]; ≥15 mg once daily)
approximately 500 ng h/mL: Steady-state AUC above which maximum skin target occupancy occurred ([2]; part A1, skin, day 15, corresponds to doses at 15 mg QD)
15 to 19 h: Geometric mean terminal elimination half-life ([3]; oral dosing, assessed in the TIW group)
no DLT was observed: Dose-limiting toxicity ([1]; part A1, 20 mg QD) | Dose-limiting toxicity ([1]; part A1, 1, 2, 4, 8, 15, or 30 mg QD) | Dose-limiting toxicity ([1]; part A2 (TIW), 2 mg, 4 mg, or 8 mg)
0 n (%): SAE related to study treatment: Dyspnea ([1]; TIW (N = 11), ≥Grade 3) | SAE related to study treatment: Hypotension ([1]; TIW (N = 11), ≥Grade 3) | SAE related to study treatment: Mucosal inflammation ([1]; TIW (N = 11), ≥Grade 3) | SAE related to study treatment: Nausea ([1]; TIW (N = 11), ≥Grade 3) | SAE related to study treatment: Ophthalmic herpes zoster ([1]; TIW (N = 11), ≥Grade 3) | SAE related to study treatment: Platelet count decrease ([1]; TIW (N = 11), ≥Grade 3) | TRAE: Abdominal pain ([1]; TIW (N = 11), ≥Grade 3) | TRAE: Anemia ([1]; TIW (N = 11), ≥Grade 3) | TRAE: Asthenia ([1]; TIW (N = 11), ≥Grade 3) | TRAE: Diarrhea ([1]; TIW (N = 11), ≥Grade 3) | TRAE: Fatigue ([1]; TIW (N = 11), ≥Grade 3) | TRAE: Nausea ([1]; TIW (N = 11), ≥Grade 3) | TRAE: Platelet count decrease ([1]; TIW (N = 11), ≥Grade 3) | TRAE: Vomiting ([1]; TIW (N = 11), ≥Grade 3) | SAE related to study treatment: Abdominal pain ([1]; Total (N = 54), ≥Grade 3) | SAE related to study treatment: Hypotension ([1]; Total (N = 54), ≥Grade 3) | TRAE: Abdominal pain ([1]; Total (N = 54), ≥Grade 3) | TRAE: Asthenia ([1]; Total (N = 54), ≥Grade 3) | TRAE: Vomiting ([1]; Total (N = 54), ≥Grade 3)
35 (65) n (%): Patients with ≥1 TRAE ([1]; Total (N = 54), Any grade)
10 (19) n (%): TRAE: Nausea ([1]; Total (N = 54), Any grade) | Patients with ≥1 TRAE ([1]; Total (N = 54), ≥Grade 3)
Seven: Patients with dose-limiting toxicities ([1]; all 54 enrolled patients, all DLTs in part A1 (QD))
7 (13) n (%): Patients with ≥1 SAE related to study treatment ([1]; Total (N = 54), Any grade)
approximately 1000 ng h/mL: Start of the steady-state AUC range where DLTs were observed ([1]; part A1, corresponds to doses of 30 to 45 mg QD)
18 (33) n (%): TRAE: Diarrhea ([1]; Total (N = 54), Any grade)
3 (6) n (%): TRAE: Platelet count decrease ([1]; Total (N = 54), ≥Grade 3)
1 to 2 h: Median time to maximum concentration ([3]; oral dosing, patients)
≥ 15 mg: Dose at which near maximal CDK7-target occupancy was achieved ([2]; QD, steady state on day 15)

Reference: publication PMC10769797 (The Oncologist, 2023)
